Paper PMC6304448 (Heliyon, 2018)
In brackets after ≈: the same amount, converted by molar mass.

Key:
Assay type in all cases: cell-based
[1] = test system: Leishmania donovani promastigotes; test: Antileishmanial assay; settings: 72 h; for IC50: read-out: antileishmanial activity IC50; for IC90: read-out: antileishmanial activity IC90
Procedure, shortened: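 Leishmania donovani promastigote or axenic amastigote cultures at 2 × 10⁶ cells/ml were exposed to test compound and incubated at 26 °C for 72 hours. Growth was read by AlamarBlue. Pentamidine and amphotericin B served as positive controls. IC₅₀ and IC₉₀ were computed from dose-response curves.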

[2] = In-vitro cytotoxicity assay; settings: African green monkey, VERO cells (mammalian kidney fibroblasts, ATCC)
Procedure, shortened: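 VERO cells were seeded at 25,000 cells/well and incubated for 24 h. Test compound was added at a range of concentrations and incubated a further 48 h. Viable cells were quantified by a modified Neutral Red uptake method. Doxorubicin was the positive control and DMSO the negative control. IC₅₀ was derived from dose-response curves.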

[3] = test system: chloroquine sensitive (D6, Sierra Leone) strain of Plasmodium falciparum; test: Antimalarial assay; settings: D6, 72 h, read-out: antimalarial activity IC50
Procedure, shortened: (§1)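 Test compound was dissolved in DMSO (2 mg/ml stock) and serially diluted. It was then added to P. falciparum culture (2% parasitemia, 2% hematocrit) in RPMI 1640 with 10% human serum and 60 μg/mL amikacin. Plates were held under 90% N₂/5% O₂/5% CO₂ at 37 °C for 72 hours. Parasite LDH was assayed with Malstat reagent for 30 min, then NBT/PES for 1 h in the dark. The reaction was stopped with 5% acetic acid and read at 650 nm. Chloroquine and artemisinin were positive controls and DMSO (0.25%) the negative control. IC₅₀ came from percent growth versus concentration curves.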

[4] = test system: chloroquine resistant (W2, Indo China) strain of Plasmodium falciparum; test: Antimalarial assay; settings: W2, 72 h, read-out: antimalarial activity IC50
Procedure, shortened: as §1

SMILES	IC50 [1] [µg/mL]	IC90 [1] [µg/mL]	IC50 at 48 h [2] [µg/mL]	IC50 [3] [µg/mL]	IC50 [4] [µg/mL]
O=C1CC(O)C2(O)c3c(ccc(O)c31)-c1ccc(O)c3c1C2C1OC1C3O (stereo not shown) [Compound 1, 3,6,6a,9,10-pentahydroxy-7,8-epoxy-4-oxo-4,5,6,6a,6b,7,8,9-octahydroperylene]	2.55 (≈ 6.92 µM)	8.28 (≈ 22.5 µM)	–	–	–
O=C1CC(O)C2c3c(ccc(O)c31)-c1ccc(O)c3c1C2(O)C(O)CC3=O (stereo not shown) [Compound 2, 3,6,6a,7,10-pentahydroxy-4,9-dioxo-4,5,6,6a,6b,7,8,9-octahydroperylene]	4.4 (≈ 11.9 µM)	9.54 (≈ 25.9 µM)	3.59 (≈ 9.75 µM)	4.24 (≈ 11.5 µM)	3.65 (≈ 9.91 µM)
